Data reported in ChEMBL document CHEMBL3351265.
One block for each compound: values may come before it. Calls of active or inactive are those of the source. The calls are words filed in the database; no cut-off is given here.

Experiments:
[1] = Reduction in EZH2 protein expression in human Toledo cells at 10 uM after 72 hrs by Western blot analysis; assay type: functional, cell-based
Summary of the method: (§1)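 DB (mutant EZH2) or Toledo (wild-type EZH2) DLBCL cells treated with compound for 72 h; lysed in RIPA buffer; 30 μg total protein resolved by SDS-PAGE, blotted to PVDF, probed for EZH2, EED, SUZ12 or H3K27me3 with HRP secondary and chemiluminescent detection; total histone H3 as loading control; 10 μM EPZ005687 as reference inhibitor.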

DB [2] = assay: Reduction in EZH2 protein expression in human DB cells at 10 uM after 72 hrs by Western blot analysis; assay type: functional, cell-based; summary of the method: as §1
[3] = Reduction in EED protein expression in human Toledo cells at 10 uM after 72 hrs by Western blot analysis; assay type: functional, cell-based; summary of the method: as §1
DB [4] = assay: Reduction in SUZ12 protein expression in human DB cells at 10 uM after 72 hrs by Western blot analysis; assay type: functional, cell-based; summary of the method: as §1
DB [5] = assay: Reduction in EED protein expression in human DB cells at 10 uM after 72 hrs by Western blot analysis; assay type: functional, cell-based; summary of the method: as §1
[6] = Reduction in SUZ12 protein expression in human Toledo cells at 10 uM after 72 hrs by Western blot analysis; assay type: functional, cell-based; summary of the method: as §1
DB [7] = assay: Reduction in EED protein expression in human DB cells at 7.5 to 30 uM after 72 hrs by Western blot analysis; assay type: functional, cell-based; summary of the method: as §1
[8] = Reduction in SUZ12 protein expression in human Toledo cells at 2 to 8 uM after 72 hrs by Western blot analysis; assay type: functional, cell-based; summary of the method: as §1
DB [9] = assay: Reduction in SUZ12 protein expression in human DB cells at 7.5 to 30 uM after 72 hrs by Western blot analysis; assay type: functional, cell-based; summary of the method: as §1
[10] = Reduction in EZH2 protein expression in human Toledo cells at 2 to 8 uM after 72 hrs by Western blot analysis; assay type: functional, cell-based; summary of the method: as §1
[11] = Reduction in EED protein expression in human Toledo cells at 2 to 8 uM after 72 hrs by Western blot analysis; assay type: functional, cell-based; summary of the method: as §1
DB [12] = assay: Reduction in EZH2 protein expression in human DB cells at 7.5 to 30 uM after 72 hrs by Western blot analysis; assay type: functional, cell-based; summary of the method: as §1
[13] = test system: Polycomb protein EED (Homo sapiens), O75530 [L315D]; conditions: 200 uM
Pfeiffer [14] = assay: Antiproliferative activity against human Pfeiffer cells after 7 days by CCK8 assay
DB [15] = assay: Antiproliferative activity against human DB cells after 7 days by CCK-8 assay; assay type: functional, cell-based
Summary of the method: (§2)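 DLBCL lines from ATCC grown in RPMI 1640 with 10% FBS and Pen/Strep; 1−2 × 10^4 cells per well seeded in serum-containing medium with compound, triplicate cultures; 7 days incubation; viability by CCK-8 absorbance at 450 nm (600 nm reference), expressed as percentage of absorbance relative to control cells.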

DB [16] = assay: Reduction in EZH2 protein expression in human DB cells after 72 hrs by Western blot analysis; assay type: functional, cell-based; summary of the method: as §1
[17] = test system: Polycomb protein EED (Homo sapiens), O75530 [F356Y]; conditions: 200 uM
[18] = Reduction in EED protein expression in human Toledo cells after 72 hrs by Western blot analysis; assay type: functional, cell-based; summary of the method: as §1
SU-DHL-6 [19] = assay: Antiproliferative activity against human SU-DHL6 cells after 7 days by CCK8 assay
DB [20] = assay: Antiproliferative activity against shRNA-treated human DB cells at 2.5 to 15 uM after 3 days by Alamar blue assay; assay type: functional, cell-based
Summary of the method: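 DB cells transduced with lentiviral pSICOR shRNA (mock, shEED or shEZH2); 5000 cells per well in serum-containing medium with compound, triplicate cultures; 3 days incubation; alamar blue added, plates incubated at 37 °C and read at 560 nm.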

DB [21] = assay: Antiproliferative activity against human DB cells after 72 h by flow cytometry in presence of EPZ005687
Pfeiffer [22] = assay: Antiproliferative activity against human Pfeiffer cells at 5 uM after 7 days by CCK-8 assay in presence of 5 uM EPZ005687; assay type: functional, cell-based
[23] = test system: Polycomb protein EED (Homo sapiens), O75530 [V112E]; conditions: 200 uM
[24] = target: Polycomb protein EED (Homo sapiens) (UniProt O75530)
Toledo [25] = assay: Antiproliferative activity against human Toledo cells at 5 uM after 72 hrs by flow cytometry in presence of 5 uM EPZ005687
[26] = test system: Polycomb protein EED (Homo sapiens), O75530 [L246E]; conditions: 200 uM
[27] = target: Polycomb protein EED (Homo sapiens) (UniProt O75530); remark: listed apart in the source
SU-DHL-6 [28] = assay: Antiproliferative activity against human SU-DHL6 cells at 5 uM after 7 days by CCK-8 assay in presence of 5 uM EPZ005687; assay type: functional, cell-based
Pfeiffer [29] = assay: Antiproliferative activity against human Pfeiffer cells after 7 days by CCK-8 assay; assay type: functional, cell-based; summary of the method: as §2
SUD4 [30] = assay: Antiproliferative activity against human SU-DHL4 cells at 5 uM after 7 days by CCK-8 assay in presence of 5 uM EPZ005687; assay type: functional, cell-based
SUD4 [31] = assay: Antiproliferative activity against human SU-DHL4 cells after 7 days by CCK-8 assay; assay type: functional, cell-based; summary of the method: as §2
DB [32] = assay: Reduction in SUZ12 protein expression in human DB cells after 72 hrs by Western blot analysis; assay type: functional, cell-based; summary of the method: as §1
SUD4 [33] = assay: Antiproliferative activity against human SU-DHL4 cells after 7 days by CCK8 assay
[34] = target: Polycomb protein EED (Homo sapiens) (UniProt O75530); remark: listed apart in the source
[35] = target: Polycomb protein EED (Homo sapiens) (UniProt O75530); remark: listed apart in the source
DB [36] = assay: Antiproliferative activity against human DB cells at 5 uM after 72 hrs by flow cytometry in presence of 5 uM EPZ005687
[37] = target: Polycomb protein EED (Homo sapiens) (UniProt O75530); remark: listed apart in the source
DB [38] = assay: Reduction in EED protein expression in human DB cells after 72 hrs by Western blot analysis; assay type: functional, cell-based; summary of the method: as §1
[39] = test system: Polycomb protein EED (Homo sapiens), O75530 [L353A]; conditions: 200 uM
[40] = Reduction in EZH2 protein expression in human Toledo cells after 72 hrs by Western blot analysis; assay type: functional, cell-based; summary of the method: as §1
Toledo [41] = assay: Antiproliferative activity against human Toledo cells after 7 days by CCK-8 assay; assay type: functional, cell-based; summary of the method: as §2
[42] = Reduction in SUZ12 protein expression in human Toledo cells after 72 hrs by Western blot analysis; assay type: functional, cell-based; summary of the method: as §1
Toledo [43] = assay: Antiproliferative activity against human Toledo cells by flow cytometry
SU-DHL-6 [44] = assay: Antiproliferative activity against human SU-DHL6 cells after 7 days by CCK-8 assay; assay type: functional, cell-based; summary of the method: as §2
[45] = test system: Polycomb protein EED (Homo sapiens), O75530 [L123E]; conditions: 200 uM
Sequence of Polycomb protein EED (Homo sapiens), O75530 [L123E] (O75530 whole entry L123E): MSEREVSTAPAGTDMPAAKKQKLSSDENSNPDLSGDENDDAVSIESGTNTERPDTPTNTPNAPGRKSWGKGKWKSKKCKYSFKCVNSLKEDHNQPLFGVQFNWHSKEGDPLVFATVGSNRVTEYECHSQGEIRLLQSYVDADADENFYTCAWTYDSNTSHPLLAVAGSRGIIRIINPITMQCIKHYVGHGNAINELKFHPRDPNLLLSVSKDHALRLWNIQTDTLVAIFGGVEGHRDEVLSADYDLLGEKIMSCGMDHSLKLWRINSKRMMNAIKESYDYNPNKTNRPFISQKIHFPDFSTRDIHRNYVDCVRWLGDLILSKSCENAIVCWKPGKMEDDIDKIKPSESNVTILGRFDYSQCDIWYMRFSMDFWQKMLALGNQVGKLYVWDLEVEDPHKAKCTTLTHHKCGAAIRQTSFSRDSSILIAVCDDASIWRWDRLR

Sequence of Polycomb protein EED (Homo sapiens) (O75530 2-441 limits assumed): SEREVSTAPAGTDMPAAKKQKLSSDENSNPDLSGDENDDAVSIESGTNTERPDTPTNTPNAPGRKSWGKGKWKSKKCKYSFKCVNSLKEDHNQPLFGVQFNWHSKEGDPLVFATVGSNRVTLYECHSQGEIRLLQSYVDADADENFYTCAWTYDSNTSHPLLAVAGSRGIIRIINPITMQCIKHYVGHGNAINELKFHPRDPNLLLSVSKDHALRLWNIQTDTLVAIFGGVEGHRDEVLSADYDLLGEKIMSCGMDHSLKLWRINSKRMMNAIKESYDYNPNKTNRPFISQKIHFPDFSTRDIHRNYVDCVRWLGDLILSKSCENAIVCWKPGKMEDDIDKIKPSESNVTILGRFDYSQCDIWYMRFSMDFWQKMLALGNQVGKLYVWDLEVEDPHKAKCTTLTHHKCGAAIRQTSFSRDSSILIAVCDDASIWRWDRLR
Sequence of Polycomb protein EED (Homo sapiens), O75530 [L353A] (O75530 whole entry L353A): as the sequence (O75530 whole entry L123E) above, with E123L, L353A counted along it
Sequence of Polycomb protein EED (Homo sapiens), O75530 [V112E] (O75530 whole entry V112E): as the sequence (O75530 whole entry L123E) above, with V112E, E123L counted along it
Sequence of Polycomb protein EED (Homo sapiens), O75530 [L315D] (O75530 whole entry L315D): as the sequence (O75530 whole entry L123E) above, with E123L, L315D counted along it
Sequence of Polycomb protein EED (Homo sapiens), O75530 [L246E] (O75530 whole entry L246E): as the sequence (O75530 whole entry L123E) above, with E123L, L246E counted along it
Sequence of Polycomb protein EED (Homo sapiens), O75530 [F356Y] (O75530 whole entry F356Y): as the sequence (O75530 whole entry L123E) above, with E123L, F356Y counted along it

Structure (SMILES): Cc1cc(C)c(CNC(=O)c2cc(-c3ccc(CN4CCOCC4)cc3)cc3c2cnn3C2CCCC2)c(=O)[nH]1
Activity [1]: inactive
Activity (DB [2]): inactive
Activity [3]: inactive
Activity (DB [4]): inactive
Activity (DB [5]): inactive
Activity [6]: inactive

Structure (SMILES): COc1cccc2c1C(=O)c1c(O)c3c(c(O)c1C2=O)C[C@@](O)(C(=O)CO)C[C@@H]3O[C@H]1C[C@H](N)[C@H](O)[C@H](C)O1
Activity (DB [7]): inactive
Activity [8]: inactive
Activity (DB [9]): inactive
Activity [10]: inactive
Activity [11]: inactive
Activity (DB [12]): inactive

Tm [13]: 38.1 °C
Tm [17]: 38.2 °C
Tm [23]: 38.2 °C
ΔTm [24]: 3.44 °C
Tm [26]: 38.1 °C
ΔTm [27]: 4.08 °C
ΔTm [34]: 4.29 °C
ΔTm [35]: 2 °C
ΔTm [37]: 1.64 °C
Tm [39]: 38.2 °C
Tm [45]: 38.2 °C
Structure (SMILES): COc1ccc(CCN2CCC(Nc3nc4ccccc4n3Cc3ccc(F)cc3)CC2)cc1
Activity (Pfeiffer [14]): Active
Activity (DB [15]): Active
Activity (DB [16]): Active
Activity [18]: Active
Activity (SU-DHL-6 [19]): Active
Activity (DB [20]): inactive
Activity (DB [21]): Active
Activity (Pfeiffer [22]): Active
Activity (Toledo [25]): Active
Activity (SU-DHL-6 [28]): Active
Activity (Pfeiffer [29]): Active
Activity (SUD4 [30]): Active
Activity (SUD4 [31]): Active
Activity (DB [32]): Active
Activity (SUD4 [33]): Active
Activity (DB [36]): Active
Activity (DB [38]): Active
Activity [40]: Active
Activity (Toledo [41]): Active
Activity [42]: Active
Activity (Toledo [43]): Active
Activity (SU-DHL-6 [44]): Active
